In paper PMC11725097 (Acta Pharmaceutica Sinica. B, 2024):

How the values were obtained:
[1] = molecular target: T1, recombinant human cathepsin A (CTSA) (Homo sapiens, UniProt P10619); experiment: CTSA-catalyzed H2S release, fluorescent probe DNS-N3; type: biochemical; details: donors 5 μmol/L, CTSA 250 ng/mL, pH 7.4, 37 °C
T1 sequence (P10619 29-326 limits assumed): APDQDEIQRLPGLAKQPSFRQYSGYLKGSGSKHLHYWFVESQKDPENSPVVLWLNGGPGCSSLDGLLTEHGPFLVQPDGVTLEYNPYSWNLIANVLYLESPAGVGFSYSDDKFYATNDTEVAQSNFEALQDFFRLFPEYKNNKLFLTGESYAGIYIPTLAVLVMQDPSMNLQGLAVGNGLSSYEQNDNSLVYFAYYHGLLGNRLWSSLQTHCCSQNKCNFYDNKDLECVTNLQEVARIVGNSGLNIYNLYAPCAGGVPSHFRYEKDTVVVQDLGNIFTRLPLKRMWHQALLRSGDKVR
T1 sequence (P10619 327-480 limits assumed): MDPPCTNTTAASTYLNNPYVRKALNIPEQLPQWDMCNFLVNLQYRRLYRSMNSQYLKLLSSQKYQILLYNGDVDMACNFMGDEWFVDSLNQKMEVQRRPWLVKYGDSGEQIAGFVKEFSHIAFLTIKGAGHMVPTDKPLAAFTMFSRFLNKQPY
In short: (§1)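 Donor at 5 µmol/L final and DNS-N3 probe at 10 µmol/L final were incubated at 37 °C in 10 mmol/L TBS, pH 7.4, with 1% acetonitrile and 1% […]. The enzyme was either CPY at 60 ng/mL or pre-activated recombinant human CTSA at 250 ng/mL. Aliquots were mixed 1:1 with ACN and fluorescence read at Ex/Em 325/450 nm, minus control background. k came from a single-exponential fit, with t1/2 = 0.693/k. Triplicates, mean ± SD.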

[2] = tested on: human hepatic stellate LX-2 cells; experiment: TGF-β1-induced fibrosis in LX-2 cells, ACTA2 and COL1A1 mRNA; type: cell-based; details: LX-2, TGF-β1, 72 h; JZ-HND 25-200 μmol/L, others 200 μmol/L
HepG2 cells [3] = experiment: Ferroptosis rescue, RSL3-treated HepG2 cells; type: cell-based; details: HepG2, RSL3 4 μmol/L; JZ-6 20 μmol/L, Fer-1 1 μmol/L, 24 h
In short: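 HepG2 cells (5×10^3/well) were plated overnight. Cells were pretreated 2 h with RSL3 (4 µmol/L), then given medium, compound (20 µmol/L) or Fer-1 (1 µmol/L) for 24 h. CCK-8 was added for 2–4 h at 37 °C and absorbance read at 450 nm. Viability is expressed as % of medium-treated control. Three independent experiments, mean ± SD.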

Carboxypeptidase Y (CPY) [4] = molecular target: T2, Carboxypeptidase Y (CPY) (Saccharomyces cerevisiae, UniProt P00729); experiment: Enzyme; type: biochemical; details: CPY 60 ng/mL; for H2S release over 6 h: donors 5 μmol/L, DNS-N3 10 μmol/L, TBS pH 7.4, 37 °C
T2 sequence (P00729 112-532): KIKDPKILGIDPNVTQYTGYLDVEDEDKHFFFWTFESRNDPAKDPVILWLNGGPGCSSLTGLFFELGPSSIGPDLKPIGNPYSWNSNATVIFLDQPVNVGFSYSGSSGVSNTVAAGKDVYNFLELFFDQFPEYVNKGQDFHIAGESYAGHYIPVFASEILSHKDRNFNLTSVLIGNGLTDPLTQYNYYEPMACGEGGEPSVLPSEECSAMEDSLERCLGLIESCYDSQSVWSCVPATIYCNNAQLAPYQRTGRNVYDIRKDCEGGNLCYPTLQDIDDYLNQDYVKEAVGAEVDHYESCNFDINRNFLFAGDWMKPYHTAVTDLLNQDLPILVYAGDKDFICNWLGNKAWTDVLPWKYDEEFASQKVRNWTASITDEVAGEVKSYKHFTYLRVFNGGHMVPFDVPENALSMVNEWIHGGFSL
In short: as §1

[5] = H2S release within tissue homogenates; type: in vitro ADME, Sprague-Dawley rats; details: donors 250 μmol/L, rat intestine and liver homogenates, 40 min
HepG2 cells [6] = experiment: Formation of compound 3 in lysosomes of HepG2 cells; type: cell-based; details: HepG2, JZ-6 25 μmol/L with BNPP 20 μmol/L or telaprevir 5 μmol/L, 6 h
In short: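 HepG2 cells were treated 6 h with donor (25 µmol/L) alone, with BNPP (20 µmol/L) or with telaprevir (5 µmol/L). For lysosome isolation, cells were Dounce-homogenised and spun at 1000 × g, then 20,000 × g, and the top band taken from an OptiPrep gradient at 100,000 × g, 1 h. Fractions were lysed in cold 70% methanol and analysed by LC–MS/MS, normalised to BCA protein. Triplicate.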

RAW264.7 macrophages = experiment: LPS-induced IL-1β and IL-6 release in RAW 264.7 macrophages; type: cell-based, mouse; details: RAW 264.7, LPS 1 μg/mL, 20, 100, 500 μmol/L, 24 h
In short: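 RAW 264.7 cells (2×10^5/well) were plated overnight. Cells were pretreated 1 h with compound or NaHS at 20, 100 or 500 µmol/L, then stimulated with LPS (1 µg/mL) for 24 h. IL-1β and IL-6 in the supernatants were measured by ELISA. Three independent experiments, mean ± SD.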

HepG2 cells [7] = experiment: FFA-induced ROS accumulation in HepG2 cells; type: cell-based; details: HepG2, compound 100 μmol/L 8 h before FFA 1 mmol/L 24 h
HepG2 cells [8] = experiment: MDA; type: cell-based; details: HepG2, FFA 1 mmol/L, 24 h; JZ-6 20, 100, 500 μmol/L; NaHS and JZ-9 500 μmol/L
In short: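 HepG2 cells (7×10^5/well, plated overnight) were co-incubated 24 h with FFA (1 mmol/L) alone or plus compound (20, 100 or 500 µmol/L) or NaHS (500 µmol/L). MDA in cell lysates was measured with a kit by fluorescence at Ex/Em 532/553 nm and normalised to cell counts. Three independent experiments, mean ± SD.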

Carboxypeptidase Y (CPY) [9] = molecular target: T2, Carboxypeptidase Y (CPY); experiment: H2S donor activation by CPY monitored by LC-MS/MS; type: in vitro ADME; details: JZ-HND 5 μmol/L, CPY 60 ng/mL
In short: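 Donor at 5 µmol/L final and DNS-N3 at 10 µmol/L final were incubated with CPY (60 ng/mL) in 10 mmol/L TBS, pH 7.4, with 1% menthol, at 37 °C. Parent loss and formation of products, including DNS-NH2, were quantified by LC–MS/MS against calibration curves. Rate constants came from a single-exponential fit, with t1/2 = 0.693/k. Triplicate runs, mean ± SD.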

[10] = Animal pharmacokinetics, mice livers; type: in vivo, BALB/c mice; details: oral JZ-HND 1.0 mmol/kg
In short: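 Male BALB/c mice, fasted 12 h without water, were gavaged at 1 mmol/kg in 0.5% CMC-Na (3 groups, n = 3 each). Plasma was separated by centrifugation and stored below −40 °C. Liver was taken at 0.5, 4 and 8 h post dose and homogenised 10:1 in PBS containing 70% MeOH. Parent and metabolites were quantified by LC–MS/MS.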

[11] = Detection of H2S and sulfur-containing species in mouse liver; type: in vivo, BALB/c mice; details: oral JZ-HND 1.0 mmol/kg
In short: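 BALB/c mice received an oral dose of 1.0 mmol/kg. Liver was collected before dosing (0 h) and at 0.5 and 4 h, then homogenised 10:1 in 20 mmol/L HPE-IAM in MeOH to trap H2S and sulfur species as S-alkylated derivatives, and stored below −40 °C. Derivatives were quantified by LC–MS/MS against synthesised standards and calibration curves. n = 3, mean ± SD.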

LX-2 cells = experiment: ROS induced by TGF-β1 in LX-2 cells; type: cell-based, human; details: LX-2, TGF-β1 10 ng/mL, compound 100 μmol/L, 24 h
In short: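 LX-2 cells were grown in high-glucose DMEM with 10% FBS at 37 °C and 5% CO2, then plated at 1×10^5/well overnight. Cells were co-treated 24 h with compound (100 µmol/L) and TGF-β1 (10 ng/mL). They were loaded with DCFH-DA (10 µmol/L) for 30 min and Hoechst 33342 for 10 min at 37 °C, then imaged by fluorescence microscopy in the GFP channel.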

[12] = tested on: CCl4-induced liver injury; experiment: CCl4-induced liver injury model in mice; type: in vivo, BALB/c mice; details: 1 mmol/kg oral daily, 4 weeks

SMILES: CC(C)OC(=O)[C@H](C)NP(=S)(Oc1ccc(CCN2CCOCC2)cc1)c1ccccc1 (stereo partly shown) [JZ-18]
- H2S release, rate constant k [1]: 0.2978 h⁻¹
- H2S yield ([1]; 10 h): approximately 37%

SMILES: Cc1ccc(=O)n(-c2ccc(OP(=O)(N[C@@H](C)C(=O)OC(C)C)c3ccccc3)cc2)c1 (stereo partly shown) [JZ-17]
- mRNA expression of ACTA2 and COL1A1 [2]: did not inhibit the expression of pro-fibrotic genes as much as JZ-HND

SMILES: CCOC(=O)c1ccc(NC2CCCCC2)c(N)c1 [ferrostatin-1]
- cell viability after RSL3 (ferroptosis rescue) (HepG2 cells [3]): attenuated RSL3-induced cytotoxicity

SMILES: CNC(=O)[C@H](C)NP(=S)(Oc1ccccc1)c1ccccc1 (stereo partly shown) [JZ-12]
- H2S release over 6 h (Carboxypeptidase Y (CPY) [4]): inadequate

SMILES: C1COCCN1.COc1ccc(P(=S)(S)N2CCOCC2)cc1 (stereo not shown) [GYY4137, reference compound]
- H2S release over 6 h (Carboxypeptidase Y (CPY) [4]): low amount of H2S
- H2S release behaviour in homogenates [5]: almost undetectable

SMILES: CCC[C@H](NC(=O)[C@@H]1[C@H]2CCC[C@H]2CN1C(=O)[C@@H](NC(=O)[C@@H](NC(=O)c1cnccn1)C1CCCCC1)C(C)(C)C)C(=O)C(=O)NC1CC1 [telaprevir]
- effect of inhibitor on lysosomal 3 formed from JZ-6 (HepG2 cells [6]): significant decrease

SMILES: [Na+].[SH-] [NaHS]
- IL-1β and IL-6 secretion (RAW264.7 macrophages): modest inhibitory effect
- cellular ROS accumulation induced by FFA (HepG2 cells [7]): strikingly reduced the cellular fluorescence signal
- MDA levels (lipid peroxidation) (HepG2 cells [8]): alleviated

SMILES: O=[N+]([O-])c1ccc(OP(=O)(O)Oc2ccc([N+](=O)[O-])cc2)cc1 [BNPP, bis(p-nitrophenyl) phosphate]
- effect of inhibitor on lysosomal 3 formed from JZ-6 (HepG2 cells [6]): increase in lysosomal 3

SMILES: Cc1ccc(=O)n(-c2ccc(OP(=S)(N[C@@H](C)C(=O)OC(C)C)c3ccccc3)cc2)c1 (stereo partly drawn) [JZ-HND, isopropyl ((4-(5-methyl-2-oxopyridin-1(2H)-yl)phenoxy) (phenyl)phosphorothioyl)-L-alaninate]
- generation of H2S, rate constant k (Carboxypeptidase Y (CPY) [4]; JZ-HND 5 μmol/L, pH 7.4, 37 °C): 0.3748 h⁻¹
- generation of 3, rate constant k (Carboxypeptidase Y (CPY) [9]): 0.3133 h⁻¹
- generation of HND, rate constant k (Carboxypeptidase Y (CPY) [9]): 1.090 h⁻¹
- degradation of donor, rate constant k (Carboxypeptidase Y (CPY) [9]; TBS pH 7.4, 37 °C): 1.085 h⁻¹
- H2S release behaviour in homogenates [5]: biphasic and lasted longer
- Cmax (liver) [10]: 15 µM
- time of maximum intrahepatic concentration [10]: half an hour
- detection in the liver after 8 h of administration ([10]; 8 h): not detected
- levels of HSSH and CysSH in liver [11]: no significant change
- levels of GSH, GSSH and CysSSH in liver ([11]; 0.5 h): significant increases
- H2S level in liver tissue ([11]; 0.5 h vs pre-dose (0 h)): significant increase compared to the pre-dose level
- mRNA expression of ACTA2 and COL1A1 [2]: dose-dependently inhibited
- ROS levels induced by TGF-β1 (LX-2 cells): significantly inhibited
- IL-1β and IL-6 secretion (RAW264.7 macrophages): significant inhibition
- collagen fiber accumulation (Masson's trichrome) [12]: significantly slowed collagen fiber accumulation
- hepatic ballooning and inflammatory cell infiltration (H&E) [12]: significantly reduced
- hepatic expression of oxidative stress genes (Gpx1, Sod1, Sod2, Cat) [12]: rebounded
- hepatic tissue GPX activity [12]: significant increase
- liver gene levels of fibrotic markers (Tgfb1, Col1a1, Col3a1, Acta2) [12]: reversals of the increased gene levels
- liver mRNA levels of Nfkb1, Il1b and Tnfa [12]: strongly suppressed
- serum ALT and AST levels [12]: consistently lower
- serum SOD activity ([12]; vs control and HND groups): significantly lower
